According to paper PMC9435035 (ACS Omega, 2022):
Each block holds one compound with its values, some of them ahead of it.

Assays:
α-glucosidase = α-glucosidase (Saccharomyces cerevisiae, UniProt P53341); test: α-glucosidase inhibitory activity; type: biochemical; conditions: read-out: glucosidase inhibition IC50 ± SEM; mean ± SEM
Balb/C mice = test: acute toxicity study in mice; type: in vivo
Method in brief: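 Two-phase modified Lorke protocol in Balb/C mice (20–25 g), four per group. Phase 1: control given Tween-80 (2%); other groups received oral test compound at 100, 500 or 1000 mg/kg. Phase 2: oral doses of 1250, 1500 and 2000 mg/kg. Animals observed for the first 24 h, then daily for 2 weeks for diarrhea, convulsions, lethargy, sleeping, salivation and tremors, with mortality monitored.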

[1] = system: overnight fasted normal rats; test: oral glucose tolerance test; type: in vivo, Wistar albino rats; conditions: OGTT, glucose 3 g/kg oral
[2] = system: streptozotocin-induced diabetic Wistar rats; test: antidiabetic activity: blood glucose in STZ-induced diabetes; type: in vivo, Wistar albino rats
Method in brief: (§1)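 Male Wistar albino rats (170–200 g, 8–10 weeks), fasted overnight, given STZ 50 mg/kg i.p. in 0.1 M citrate buffer, then 10% glucose for 3 days. Tail-vein glucose by glucometer at 72 h; >250 mg/dL counted as diabetic. Body weight and blood glucose on days 1, 7, 14, 21 and 28. Means ± SEM, one-way ANOVA with Dunnett's test.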

[3] = body weight of STZ-induced diabetic rats; type: in vivo, Wistar albino rats; conditions: for body weight, day 1: day 1, in g (unit assumed); for body weight, day 7: day 7, in g (unit assumed); for body weight, day 14: day 14, in g (unit assumed); for body weight, day 21: day 21, in g (unit assumed); for body weight, day 28: day 28, in g (unit assumed)
Method in brief: as §1

[4] = system: streptozotocin-induced diabetic Wistar rats; test: serum profile; type: in vivo, Wistar albino rats; conditions: STZ-diabetic rats; for (ALP) IU / (SGOT) IU / (SGPT) IU: serum
Method in brief: (§2)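 STZ-diabetic Wistar rats (n = 8 per group) received test compound at 10 or 20 mg/kg p.o., or glibenclamide 500 μg/kg p.o., once daily for 28 days; controls received vehicle. On day 28, rats were anesthetised with pentobarbital sodium (35 mg/kg) and blood was drawn by cardiac puncture. Serum ALP, SGPT, SGOT, LDL, HDL, TG, total cholesterol, creatinine and insulin were measured. Means ± SEM, one-way ANOVA with Dunnett's test.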

[5] = system: streptozotocin-induced diabetic Wistar rats; test: lipid profile in streptozotocin-induced diabetes; type: in vivo, Wistar albino rats; conditions: STZ-diabetic rats; 0.5 mg/kg for 28 days
Method in brief: as §2

α-glucosidase, sequence (P53341 whole entry): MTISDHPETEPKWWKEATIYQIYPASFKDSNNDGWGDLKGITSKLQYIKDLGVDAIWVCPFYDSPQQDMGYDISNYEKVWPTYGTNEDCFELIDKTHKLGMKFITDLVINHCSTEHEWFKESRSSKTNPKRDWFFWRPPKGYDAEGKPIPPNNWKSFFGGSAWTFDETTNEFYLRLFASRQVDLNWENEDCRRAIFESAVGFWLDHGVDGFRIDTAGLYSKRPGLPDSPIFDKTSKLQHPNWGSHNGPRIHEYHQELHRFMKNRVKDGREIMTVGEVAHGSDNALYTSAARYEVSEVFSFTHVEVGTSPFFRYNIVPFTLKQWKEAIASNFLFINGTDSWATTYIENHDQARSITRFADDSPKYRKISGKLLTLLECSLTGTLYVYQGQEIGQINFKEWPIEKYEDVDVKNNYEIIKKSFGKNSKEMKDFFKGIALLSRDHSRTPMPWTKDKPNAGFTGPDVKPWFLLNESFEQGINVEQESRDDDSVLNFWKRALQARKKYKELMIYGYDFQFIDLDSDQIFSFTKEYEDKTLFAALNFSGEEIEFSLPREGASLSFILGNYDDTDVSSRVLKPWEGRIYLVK

IC50 (α-glucosidase): 6.28 ± 0.71 µM
Compound: 2-(3-Methoxy-4-propoxyphenyl)-4-(p-tolyl)-2,3-dihydrobenzo[b][1,5]thiazepine [5B]

Compound: 4-(4-(p-Tolyl)-2,3-dihydrobenzo[b][1,5]thiazepin-2-yl)benzoic acid [7B]
IC50 (α-glucosidase): 3.96 ± 0.42 µM
mortality (Balb/C mice; maximum oral dose of 2000 mg/kg (b.w.)): no mortality
toxic effects (diarrhea, convulsions, lethargy, sleeping, salivation, tremor) (Balb/C mice; oral up to 2000 mg/kg, observed daily for 2 weeks): no toxic effects
blood glucose level, 0 min ([1]; dose 10 mg/kg): 104.01 ± 4.97 mg/dL
blood glucose level, 30 min ([1]; dose 10 mg/kg): 120.71 ± 5.01 mg/dL
blood glucose level, 60 min ([1]; dose 10 mg/kg): 120.90 ± 4.54 mg/dL
blood glucose level, 90 min ([1]; dose 10 mg/kg): 116.52 ± 4.11 mg/dL
blood glucose level, 120 min ([1]; dose 10 mg/kg): 109.25 ± 4.91 mg/dL
blood glucose level, 0 min ([1]; dose 20 mg/kg): 103.88 ± 4.04 mg/dL
blood glucose level, 30 min ([1]; dose 20 mg/kg): 117.41 ± 4.70 mg/dL
blood glucose level, 60 min ([1]; dose 20 mg/kg): 114.22 ± 4.97 mg/dL
blood glucose level, 90 min ([1]; dose 20 mg/kg): 117.01 ± 4.66 mg/dL
blood glucose level, 120 min ([1]; dose 20 mg/kg): 108.91 ± 4.87 mg/dL
blood glucose level, day 1 ([2]; 10 mg/kg p.o. once daily): 377.08 ± 5.01 mg/dL
blood glucose level, day 7 ([2]; 10 mg/kg p.o. once daily): 290.20 ± 4.93 mg/dL
blood glucose level, day 14 ([2]; 10 mg/kg p.o. once daily): 215.76 ± 5.03 mg/dL
blood glucose level, day 21 ([2]; 10 mg/kg p.o. once daily): 153.19 ± 4.66 mg/dL
blood glucose level, day 28 ([2]; 10 mg/kg p.o. once daily, day 28): 136.51 ± 5.19 mg/dL
blood glucose level, day 1 ([2]; 20 mg/kg p.o. once daily): 374.21 ± 4.12 mg/dL
blood glucose level, day 7 ([2]; 20 mg/kg p.o. once daily): 238.39 ± 5.11 mg/dL
blood glucose level, day 14 ([2]; 20 mg/kg p.o. once daily): 171.44 ± 4.98 mg/dL
blood glucose level, day 21 ([2]; 20 mg/kg p.o. once daily): 134.20 ± 5.03 mg/dL
blood glucose level, day 28 ([2]; 20 mg/kg p.o. once daily, day 28, 20 mg/kg): 112.97 ± 4.56 mg/dL
body weight, day 1 ([3]; 10 mg/kg): 191.1 ± 4.07
body weight, day 7 ([3]; 10 mg/kg): 188.2 ± 4.57
body weight, day 14 ([3]; 10 mg/kg): 185.6 ± 4.90
body weight, day 21 ([3]; 10 mg/kg): 184.1 ± 4.71
body weight, day 28 ([3]; 10 mg/kg): 183.7 ± 4.32
body weight, day 1 ([3]; 20 mg/kg): 188.9 ± 4.67
body weight, day 7 ([3]; 20 mg/kg): 190.8 ± 4.21
body weight, day 14 ([3]; 20 mg/kg): 188.1 ± 4.62
body weight, day 21 ([3]; 20 mg/kg): 185.2 ± 3.91
body weight, day 28 ([3]; 20 mg/kg): 186.1 ± 4.58
insulin level ([4]; 10 mg/kg for 28 days): 0.621 ± 0.37 ng/mL
serum creatinine ([4]; 10 mg/kg for 28 days, 10 mg/kg): 0.85 ± 0.37 mg/dL
(ALP) IU ([4]; 10 mg/kg for 28 days, 10 mg/kg): 217.14 ± 4.61 IU
(SGOT) IU ([4]; 10 mg/kg for 28 days, 10 mg/kg): 26.71 ± 1.91 IU
(SGPT) IU ([4]; 10 mg/kg for 28 days, 10 mg/kg): 27.07 ± 2.77 IU
insulin level ([4]; 20 mg/kg for 28 days): 0.639 ± 0.29 ng/mL
serum creatinine ([4]; 20 mg/kg for 28 days, 20 mg/kg): 0.79 ± 0.31 mg/dL
(ALP) IU ([4]; 20 mg/kg for 28 days, 20 mg/kg): 209.01 ± 4.29 IU
(SGOT) IU ([4]; 20 mg/kg for 28 days, 20 mg/kg): 23.08 ± 2.11 IU
(SGPT) IU ([4]; 20 mg/kg for 28 days, 20 mg/kg): 23.91 ± 2.21 IU

Compound: COc1ccc(Cl)cc1C(=O)NCCc1ccc(S(=O)(=O)NC(=O)NC2CCCCC2)cc1 [glibenclamide, reference compound]
blood glucose level, 0 min ([1]; dose 0.5 mg/kg): 102.03 ± 4.22 mg/dL
blood glucose level, 30 min ([1]; dose 0.5 mg/kg): 103.92 ± 5.01 mg/dL
blood glucose level, 60 min ([1]; dose 0.5 mg/kg): 108.71 ± 4.21 mg/dL
blood glucose level, 90 min ([1]; dose 0.5 mg/kg): 101.86 ± 4.21 mg/dL
blood glucose level, 120 min ([1]; dose 0.5 mg/kg): 104.12 ± 4.67 mg/dL
blood glucose level, day 1 ([2]; 0.5 mg/kg p.o.): 352.28 ± 4.11 mg/dL
blood glucose level, day 7 ([2]; 0.5 mg/kg p.o.): 231.12 ± 4.29 mg/dL
blood glucose level, day 14 ([2]; 0.5 mg/kg p.o.): 151.43 ± 4.09 mg/dL
blood glucose level, day 21 ([2]; 0.5 mg/kg p.o.): 118.87 ± 4.03 mg/dL
blood glucose level, day 28 ([2]; 0.5 mg/kg p.o., day 28): 101.68 ± 4.19 mg/dL
body weight, day 1 ([3]; 0.5 mg/kg): 187.4 ± 4.57
body weight, day 7 ([3]; 0.5 mg/kg): 190.2 ± 3.98
body weight, day 14 ([3]; 0.5 mg/kg): 177.1 ± 4.21
body weight, day 21 ([3]; 0.5 mg/kg): 183.7 ± 4.33
body weight, day 28 ([3]; 0.5 mg/kg): 185.1 ± 4.48
HDL [5]: 65.90 ± 2.71 mg/dL
LDL [5]: 96.12 ± 4.31 mg/dL
TG [5]: 105.43 ± 4.31 mg/dL
total CH [5]: 122.09 ± 4.89 mg/dL
insulin level ([4]; 0.5 mg/kg for 28 days): 0.754 ± 0.33 ng/mL
serum creatinine ([4]; 0.5 mg/kg for 28 days): 0.57 ± 0.23 mg/dL
(ALP) IU ([4]; 0.5 mg/kg for 28 days): 185.32 ± 5.71 IU
(SGOT) IU ([4]; 0.5 mg/kg for 28 days): 20.68 ± 2.01 IU
(SGPT) IU ([4]; 0.5 mg/kg for 28 days): 19.63 ± 2.11 IU
